Legend:
[1] = Drug metabolism in Wistar rat plasma at 130 to 200 MBq, iv after 12 mins by radio-HPLC analysis; assay type: ADME, organism-based; settings: read-out: Drug metabolism
[2] = Lipophilicity, log P of the compound at pH 7.5 by reversed phase HPLC analysis; assay type: physicochemical; settings: buffer
How it was run: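 Retention times were set relative to catechol and calibrated against standards of known log P using a polynomial log P vs log RRT curve. Injections were done in triplicate and averaged.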

Translocator protein = Translocator protein (Rattus norvegicus, UniProt P16257); assay: Displacement of [3H]-PK 11195 from TSPO in rat C6 cell lysates after 2 hrs by scintillation counting analysis; assay type: cell-free
Chain of Translocator protein (P16257 whole entry, looked up): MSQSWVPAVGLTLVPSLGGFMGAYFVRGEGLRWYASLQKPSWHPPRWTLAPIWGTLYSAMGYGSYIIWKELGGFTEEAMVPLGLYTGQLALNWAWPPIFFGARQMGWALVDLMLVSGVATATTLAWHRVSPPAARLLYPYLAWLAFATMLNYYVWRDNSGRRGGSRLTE
How it was run: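 Rat C6 glioma cells washed in PBS and freeze-thawed three times in HEPES/mannitol/sucrose lysis buffer with protease inhibitors and MgCl2, pH 7.4 (lysate 0.5 mg/mL). Reaction stopped by filtration onto PEI-presoaked filters, then scintillation counting.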

[3] = Displacement of [3H]-flunitrazepam from CBR in Wistar rat cerebral cortex membranes after 2 hrs by scintillation counting analysis; assay type: cell membranes, Membrane
How it was run: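 Male Wistar rat cerebral cortex homogenized in ice-cold PBS pH 7.4 (5.0 mg/mL protein). Incubated with 0.6 nM [3H]flunitrazepam (final) and ligand at 10⁻⁵ to 10⁻⁷ M for 2 h at 25 °C. Reaction stopped by filtration onto PEI-presoaked filters, then scintillation counting of bound activity.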

Rattus norvegicus [4] = organism: Rattus norvegicus; assay: Biodistribution in Wistar rat skull at 1.0 to 1.5 mCi after 60 mins by NaI well counting analysis; assay type: ADME, organism-based; settings: in vivo, 1 h
How it was run: (§1)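 Radiotracer given to rats; 14 tissues plus urine taken 60 min after a 1.0–1.5 mCi injection. Each sample weighed and its radioactivity counted in a NaI well counter. %ID/g derived from weight and radioactivity.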

Brain [5] = assay: Biodistribution in Wistar rat brain at 1.0 to 1.5 mCi after 60 mins by NaI well counting analysis; assay type: ADME, organism-based; settings: in vivo, 1 h; how it was run: as §1
Testes = assay: Biodistribution in Wistar rat testes at 1.0 to 1.5 mCi after 60 mins by NaI well counting analysis; assay type: ADME, organism-based, Testis; settings: in vivo, 1 h; how it was run: as §1
Rattus norvegicus [6] = organism: Rattus norvegicus; assay: Biodistribution in Wistar rat stomach at 1.0 to 1.5 mCi after 60 mins by NaI well counting analysis; assay type: ADME, organism-based; settings: in vivo, 1 h; how it was run: as §1
Rattus norvegicus [7] = organism: Rattus norvegicus; assay: Biodistribution in Wistar rat small bowel at 1.0 to 1.5 mCi after 60 mins by NaI well counting analysis; assay type: ADME, organism-based, Small intestine; settings: in vivo, 1 h; how it was run: as §1
Colon = assay: Biodistribution in Wistar rat colon at 1.0 to 1.5 mCi after 60 mins by NaI well counting analysis; assay type: ADME, organism-based; settings: in vivo, 1 h; how it was run: as §1
Liver [8] = assay: Biodistribution in Wistar rat liver at 1.0 to 1.5 mCi after 60 mins by NaI well counting analysis; assay type: ADME, organism-based; settings: in vivo, 1 h; how it was run: as §1
Lung [9] = assay: Biodistribution in Wistar rat lung at 1.0 to 1.5 mCi after 60 mins by NaI well counting analysis; assay type: ADME, organism-based; settings: in vivo, 1 h; how it was run: as §1
Heart [10] = assay: Biodistribution in Wistar rat heart at 1.0 to 1.5 mCi after 60 mins by NaI well counting analysis; assay type: ADME, organism-based; settings: in vivo, 1 h; how it was run: as §1
Kidney [11] = assay: Biodistribution in Wistar rat kidney at 1.0 to 1.5 mCi after 60 mins by NaI well counting analysis; assay type: ADME, organism-based; settings: in vivo, 1 h; how it was run: as §1
Spleen [12] = assay: Biodistribution in Wistar rat spleen at 1.0 to 1.5 mCi after 60 mins by NaI well counting analysis; assay type: ADME, organism-based; settings: in vivo, 1 h; how it was run: as §1
Rattus norvegicus [13] = organism: Rattus norvegicus; assay: Stability in C6 cells bearing Wistar rat plasma at 1.5 mCi after 90 mins by radio-HPLC analysis; assay type: ADME, organism-based; settings: c6, 1.5 h
How it was run: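 Arterial blood (200 μL) drawn at 2, 12, 30, 60 and 90 min after 1.5 mCi radiotracer. Plasma extracted with acetonitrile/water 7/1 and centrifuged. Supernatant run on reversed-phase radio-HPLC with 0.1 M ammonium acetate pH 10/acetonitrile (30/70).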

[14] = Ratio of total distribution volume in C6 cells bearing Wistar rat tumor to total distribution volume in C6 cells bearing Wistar rat brain; assay type: ADME, cell-based
[15] = Drug uptake in iv dosed C6 cells bearing Wistar rat tongue after 90 mins by PET imaging analysis; assay type: ADME, organism-based; settings: in vivo, 1.5 h
How it was run: (§2)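 Male Wistar rats stereotactically inoculated in the right hemisphere with 1.0×10^5 C6 glioma cells two weeks before imaging, with venous and arterial catheters placed. Tumors confirmed by 4.7-T MRI. PET/CT followed within 24 h, with tracer given via jugular catheter during the scan.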

Brain [16] = assay: Drug uptake in iv dosed C6 cells bearing Wistar rat brain after 90 mins by PET imaging analysis; assay type: ADME, organism-based; settings: in vivo, 1.5 h; how it was run: as §2
[17] = Drug uptake in iv dosed C6 cells bearing Wistar rat olfactory epithelium after 90 mins by PET imaging analysis; assay type: ADME, organism-based; settings: in vivo, 1.5 h; how it was run: as §2
Harderian gland = assay: Drug uptake in iv dosed C6 cells bearing Wistar rat harderian glands after 90 mins by PET imaging analysis; assay type: ADME, organism-based; settings: in vivo, 1.5 h; how it was run: as §2
[18] = Drug uptake in iv dosed C6 cells bearing Wistar rat tumor after 90 mins by PET imaging analysis; assay type: ADME, organism-based, Neoplasm; settings: in vivo, 1.5 h; how it was run: as §2
[19] = Drug excretion in Wistar rat urine at 1.0 to 1.5 mCi after 90 mins by NaI well counting analysis in presence of 2-(5,7-diethyl-2-(4-(2-fluoroethoxy)phenyl)pyrazolo[1,5-a]-pyrimidin-3-yl)-N,N-diethylacetamide; assay type: ADME, tissue-based; settings: in vivo, 1.5 h
How it was run: (§3)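 Rats received 1.0–1.5 mCi radiotracer. Unlabelled analog (10 mg/kg) was injected 30 min after tracer as a displacement challenge. Tissues taken and counted in a NaI well counter. %ID/g derived from sample weight and radioactivity.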

Liver [20] = assay: Drug uptake in Wistar rat liver at 1.0 to 1.5 mCi after 90 mins by NaI well counting analysis in presence of 2-(5,7-diethyl-2-(4-(2-fluoroethoxy)phenyl)pyrazolo[1,5-a]-pyrimidin-3-yl)-N,N-diethylacetamide; assay type: ADME, tissue-based; settings: in vivo, 1.5 h; how it was run: as §3
Muscle tissue = assay: Drug uptake in Wistar rat muscle at 1.0 to 1.5 mCi after 90 mins by NaI well counting analysis in presence of 2-(5,7-diethyl-2-(4-(2-fluoroethoxy)phenyl)pyrazolo[1,5-a]-pyrimidin-3-yl)-N,N-diethylacetamide; assay type: ADME, tissue-based; settings: in vivo, 1.5 h; how it was run: as §3
Lung [21] = assay: Drug uptake in Wistar rat lung at 1.0 to 1.5 mCi after 90 mins by NaI well counting analysis in presence of 2-(5,7-diethyl-2-(4-(2-fluoroethoxy)phenyl)pyrazolo[1,5-a]-pyrimidin-3-yl)-N,N-diethylacetamide; assay type: ADME, tissue-based; settings: in vivo, 1.5 h; how it was run: as §3
Kidney [22] = assay: Drug uptake in Wistar rat kidney at 1.0 to 1.5 mCi after 90 mins by NaI well counting analysis in presence of 2-(5,7-diethyl-2-(4-(2-fluoroethoxy)phenyl)pyrazolo[1,5-a]-pyrimidin-3-yl)-N,N-diethylacetamide; assay type: ADME, tissue-based; settings: in vivo, 1.5 h; how it was run: as §3
Heart [23] = assay: Drug uptake in Wistar rat heart at 1.0 to 1.5 mCi after 90 mins by NaI well counting analysis in presence of 2-(5,7-diethyl-2-(4-(2-fluoroethoxy)phenyl)pyrazolo[1,5-a]-pyrimidin-3-yl)-N,N-diethylacetamide; assay type: ADME, tissue-based; settings: in vivo, 1.5 h; how it was run: as §3
Spleen [24] = assay: Drug uptake in Wistar rat spleen at 1.0 to 1.5 mCi after 90 mins by NaI well counting analysis in presence of 2-(5,7-diethyl-2-(4-(2-fluoroethoxy)phenyl)pyrazolo[1,5-a]-pyrimidin-3-yl)-N,N-diethylacetamide; assay type: ADME, tissue-based; settings: in vivo, 1.5 h; how it was run: as §3
Rattus norvegicus [25] = organism: Rattus norvegicus; assay: Biodistribution in Wistar rat whole blood at 1.0 to 1.5 mCi after 60 mins by NaI well counting analysis; assay type: ADME, organism-based; settings: in vivo, 1 h; how it was run: as §1
Rattus norvegicus [26] = organism: Rattus norvegicus; assay: Biodistribution in Wistar rat skeletal muscle at 1.0 to 1.5 mCi after 60 mins by NaI well counting analysis; assay type: ADME, organism-based, Muscle tissue; settings: in vivo, 1 h; how it was run: as §1

For CCN(CC)C(=O)Cc1c(-c2ccc(OCC[18F])cc2)nn2c(C)cc(C)nc12 [DPA-714 F-18], the metabolised at 0.2 h [1] was 30%.

For CCc1cc(CC)n2nc(-c3ccc(OC)cc3)c(CC(=O)N(CC)CC)c2n1, the logP [2] was 2.84 and the Ki (Translocator protein) was 0.18 nM.

Molecule CCN(CC)C(=O)Cc1c(-c2ccc(OCCF)cc2)nn2c(C)c(Cl)c(C)nc12 has a logP [2] of 2.55 and a Ki (Translocator protein) of 67.9 nM.

CCc1c(C)nc2c(CC(=O)N(CC)CC)c(-c3ccc(OC)cc3)nn2c1C gave a logP [2] of 2.78 and a Ki (Translocator protein) of 157 nM.

With CCN(CC)C(=O)Cc1c(-c2ccc(OC)cc2)nn2c(C(C)C)cc(C(C)C)nc12 the logP [2] was 2.98 and the Ki (Translocator protein) was > 500 nM.

CCN(CC)C(=O)Cc1c(-c2ccc(OCCF)cc2)nn2c(C)c(C)c(C)nc12 showed a logP [2] of 2.47 and a Ki (Translocator protein) of 83 nM.

Work on CCc1c(C)nc2c(CC(=O)N(CC)CC)c(-c3ccc(OCCF)cc3)nn2c1C yielded a logP [2] of 2.53 and a Ki (Translocator protein) of 277 nM.

With CCc1cc(CC)n2nc(-c3ccc(OCCF)cc3)c(CC(=O)N(CC)CC)c2n1 the Ki [3] was > 10000 nM, the logP [2] was 2.5 and the Ki (Translocator protein) was 0.27 nM.

With CCN(CC)C(=O)Cc1c(-c2ccc(OCCF)cc2)nn2c(C)cc(C)nc12 [DPA-714] the logP [2] was 2.12.

For CCN(CC)C(=O)Cc1c(-c2ccc(OCCF)cc2)nn2c(C(C)C)cc(C(C)C)nc12, the logP [2] was 2.73 and the Ki (Translocator protein) was > 500 nM.

Work on CCN(CC)C(=O)Cc1c(-c2ccc(OC)cc2)nn2c(C)c(Cl)c(C)nc12 yielded a logP [2] of 2.99 and a Ki (Translocator protein) of 55.4 nM.

For CCc1cc(CC)n2nc(-c3ccc(OCC[18F])cc3)c(CC(=O)N(CC)CC)c2n1, the Drug uptake (Rattus norvegicus [4]) was “Active”, the Drug uptake (Brain [5]) was “Active” and the Drug uptake (Testes) was “Active”. The Drug uptake (Rattus norvegicus [6]) was “Active”, the Drug uptake (Rattus norvegicus [7]) was “Active” and the Drug uptake (Colon) was “Active”. For the same molecule, the Drug uptake (Liver [8]) was “Active”, the Drug uptake (Lung [9]) was “Active” and the Drug uptake (Heart [10]) was “Active”. For the same molecule, the Drug uptake (Kidney [11]) was “Active”, the Drug uptake (Spleen [12]) was “Active” and the Stability (Rattus norvegicus [13]) was “Stable”. For the same molecule, the Ratio [14] was 6, the Drug uptake [15] was “Active” and the Drug uptake (Brain [16]) was “Active”. For the same molecule, the Drug uptake [17] was “Active”, the Drug uptake (Harderian gland) was “Active” and the Drug uptake [18] was “Active”. The Drug excretion [19] was “Active”, the Drug uptake (Liver [20]) was “Active” and the Drug uptake (Muscle tissue) was “Active”. The Drug uptake (Lung [21]) was “Not Active”, the Drug uptake (Kidney [22]) was “Not Active” and the Drug uptake (Heart [23]) was “Not Active”. The Drug uptake (Spleen [24]) was “Not Active”, the Ct (Rattus norvegicus [25]) was “Not Active” and the Drug uptake (Rattus norvegicus [26]) was “Active”.

CCN(CC)C(=O)Cc1c(-c2ccc(OC)cc2)nn2c(C)c(CC(C)=O)c(C)nc12 showed a logP [2] of 2.57 and a Ki (Translocator protein) of 201 nM.

CCN(CC)C(=O)Cc1c(-c2ccc(OCCF)cc2)nn2c(C)c(CC(C)=O)c(C)nc12 gave a logP [2] of 2.07 and a Ki (Translocator protein) of 252 nM.

Work on CCN(CC)C(=O)Cc1c(-c2ccc(OC)cc2)nn2c(C)c(C)c(C)nc12 yielded a logP [2] of 2.45 and a Ki (Translocator protein) of 93.7 nM.

Molecule CCN(CC)C(=O)Cc1c(-c2ccc(OC)cc2)nn2c(C)cc(C)nc12 has a logP [2] of 2.4.
